# Where “and” joins values, the source holds several entries; their conditions need not be identical. Equal values may be shown once.
# What was measured:
# HEK-293T = experiment: Multiplex assay against HEK293T; assay type: toxicity, cell-based; conditions: human
# Summary of the method: (§1)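 Live cells carried four stains from seeding: Hoechst33342, BioTracker Green Microtubule Cytoskeleton Dye, MitoTracker Red and Annexin V Alexa Fluor 680. They were imaged on a CQ1 microscope at 37°C and 5% CO2 after compound addition. Using CellPathfinder machine-learning gating, cells were split into Hoechst high-intensity objects or normal cells, normal cells into healthy, pyknosed or fragmented nuclei, and pyknosed cells into mitotic or apoptotic; tubulin, mitochondrial-mass and membrane-permeability phenotypes are per cents of healthy-nucleus cells.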
# Fibroblast = experiment: Multiplex assay against human fibroblast; assay type: toxicity, cell-based; summary of the method: as §1
# [1] = 12 h, 1 µM, compound concentration 1 uM
# [2] = 12 h, 10 µM, compound concentration 10 uM
# [3] = 24 h, 1 µM, compound concentration 1 uM
# [4] = 24 h, 10 µM, compound concentration 10 uM
# [5] = 48 h, 1 µM, compound concentration 1 uM
# [6] = 48 h, 10 µM, compound concentration 10 uM
smiles,measurement,setting,value
Nc1nc(CC(=O)Nc2ccc(CCNC[C@H](O)c3ccccc3)cc2)cs1 [MIRABEGRON],Population Apoptotic (%),HEK-293T; [1],22% and 55%
same,Population Fragmented Nuclei (%),HEK-293T; [1],5% and 8%
same,Population Healthy Nuclei (%),HEK-293T; [1],84% and 80%
same,Population Hoechst High Intensity Objects (%),HEK-293T; [1],5%
same,Population Membrane Permeable-Phenotype (%),HEK-293T; [1],0%
same,Population Mitochondria Different-Phenotype (%),HEK-293T; [1],45% and 56%
same,Population Mitotic Cells (%),HEK-293T; [1],77% and 44%
same,Population Normal (%),HEK-293T; [1],94%
same,Population Pyknosed Nuclei (%),HEK-293T; [1],10% and 11%
same,Population Tubulin-Different-Phenotype (%),HEK-293T; [1],19%
same,Total Cell Count,HEK-293T; [1],455 and 332
same,Population Apoptotic (%),HEK-293T; [2],32% and 44%
same,Population Fragmented Nuclei (%),HEK-293T; [2],5% and 11%
same,Population Healthy Nuclei (%),HEK-293T; [2],77% and 74%
same,Population Hoechst High Intensity Objects (%),HEK-293T; [2],7% and 8%
same,Population Membrane Permeable-Phenotype (%),HEK-293T; [2],0%
same,Population Mitochondria Different-Phenotype (%),HEK-293T; [2],51% and 64%
same,Population Mitotic Cells (%),HEK-293T; [2],67% and 56%
same,Population Normal (%),HEK-293T; [2],92% and 91%
same,Population Pyknosed Nuclei (%),HEK-293T; [2],17% and 14%
same,Population Tubulin-Different-Phenotype (%),HEK-293T; [2],41% and 29%
same,Total Cell Count,HEK-293T; [2],423 and 388
same,Population Apoptotic (%),HEK-293T; [3],28% and 27%
same,Population Fragmented Nuclei (%),HEK-293T; [3],10% and 8%
same,Population Healthy Nuclei (%),HEK-293T; [3],80% and 83%
same,Population Hoechst High Intensity Objects (%),HEK-293T; [3],2% and 3%
same,Population Membrane Permeable-Phenotype (%),HEK-293T; [3],0%
same,Population Mitochondria Different-Phenotype (%),HEK-293T; [3],30% and 41%
same,Population Mitotic Cells (%),HEK-293T; [3],71% and 72%
same,Population Normal (%),HEK-293T; [3],97% and 96%
same,Population Pyknosed Nuclei (%),HEK-293T; [3],9% and 7%
same,Population Tubulin-Different-Phenotype (%),HEK-293T; [3],14% and 13%
same,Total Cell Count,HEK-293T; [3],635 and 390
same,Population Apoptotic (%),HEK-293T; [4],31% and 35%
same,Population Fragmented Nuclei (%),HEK-293T; [4],8% and 9%
same,Population Healthy Nuclei (%),HEK-293T; [4],77% and 82%
same,Population Hoechst High Intensity Objects (%),HEK-293T; [4],4% and 5%
same,Population Membrane Permeable-Phenotype (%),HEK-293T; [4],0%
same,Population Mitochondria Different-Phenotype (%),HEK-293T; [4],32% and 49%
same,Population Mitotic Cells (%),HEK-293T; [4],68% and 64%
same,Population Normal (%),HEK-293T; [4],95% and 94%
same,Population Pyknosed Nuclei (%),HEK-293T; [4],13% and 7%
same,Population Tubulin-Different-Phenotype (%),HEK-293T; [4],23%
same,Total Cell Count,HEK-293T; [4],552 and 524
same,Population Apoptotic (%),HEK-293T; [5],18% and 28%
same,Population Fragmented Nuclei (%),HEK-293T; [5],13% and 17%
same,Population Healthy Nuclei (%),HEK-293T; [5],80% and 76%
same,Population Hoechst High Intensity Objects (%),HEK-293T; [5],1% and 0%
same,Population Membrane Permeable-Phenotype (%),HEK-293T; [5],1%
same,Population Mitochondria Different-Phenotype (%),HEK-293T; [5],14% and 21%
same,Population Mitotic Cells (%),HEK-293T; [5],81% and 71%
same,Population Normal (%),HEK-293T; [5],98% and 99%
same,Population Pyknosed Nuclei (%),HEK-293T; [5],5%
same,Population Tubulin-Different-Phenotype (%),HEK-293T; [5],10%
same,Total Cell Count,HEK-293T; [5],1141 and 662
same,Population Apoptotic (%),HEK-293T; [6],26% and 28%
same,Population Fragmented Nuclei (%),HEK-293T; [6],12%
same,Population Healthy Nuclei (%),HEK-293T; [6],78% and 80%
same,Population Hoechst High Intensity Objects (%),HEK-293T; [6],3% and 2%
same,Population Membrane Permeable-Phenotype (%),HEK-293T; [6],0%
same,Population Mitochondria Different-Phenotype (%),HEK-293T; [6],25% and 30%
same,Population Mitotic Cells (%),HEK-293T; [6],73% and 71%
same,Population Normal (%),HEK-293T; [6],96% and 97%
same,Population Pyknosed Nuclei (%),HEK-293T; [6],8% and 6%
same,Population Tubulin-Different-Phenotype (%),HEK-293T; [6],16% and 15%
same,Total Cell Count,HEK-293T; [6],818 and 750
same,Population Apoptotic (%),Fibroblast; [1],53% and 31%
same,Population Fragmented Nuclei (%),Fibroblast; [1],19% and 27%
same,Population Healthy Nuclei (%),Fibroblast; [1],62% and 52%
same,Population Hoechst High Intensity Objects (%),Fibroblast; [1],5% and 4%
same,Population Membrane Permeable-Phenotype (%),Fibroblast; [1],0% and 9%
same,Population Mitochondria Different-Phenotype (%),Fibroblast; [1],6% and 12%
same,Population Mitotic Cells (%),Fibroblast; [1],46% and 68%
same,Population Normal (%),Fibroblast; [1],94% and 95%
same,Population Pyknosed Nuclei (%),Fibroblast; [1],18% and 19%
same,Population Tubulin-Different-Phenotype (%),Fibroblast; [1],25% and 46%
same,Total Cell Count,Fibroblast; [1],164 and 189
same,Population Apoptotic (%),Fibroblast; [2],46% and 30%
same,Population Fragmented Nuclei (%),Fibroblast; [2],15% and 31%
same,Population Healthy Nuclei (%),Fibroblast; [2],75% and 41%
same,Population Hoechst High Intensity Objects (%),Fibroblast; [2],3% and 5%
same,Population Membrane Permeable-Phenotype (%),Fibroblast; [2],0% and 1%
same,Population Mitochondria Different-Phenotype (%),Fibroblast; [2],4% and 3%
same,Population Mitotic Cells (%),Fibroblast; [2],53% and 69%
same,Population Normal (%),Fibroblast; [2],96% and 94%
same,Population Pyknosed Nuclei (%),Fibroblast; [2],9% and 27%
same,Population Tubulin-Different-Phenotype (%),Fibroblast; [2],19% and 45%
same,Total Cell Count,Fibroblast; [2],171 and 137
same,Population Apoptotic (%),Fibroblast; [3],59% and 58%
same,Population Fragmented Nuclei (%),Fibroblast; [3],17% and 27%
same,Population Healthy Nuclei (%),Fibroblast; [3],64% and 57%
same,Population Hoechst High Intensity Objects (%),Fibroblast; [3],5%
same,Population Membrane Permeable-Phenotype (%),Fibroblast; [3],1% and 9%
same,Population Mitochondria Different-Phenotype (%),Fibroblast; [3],4% and 7%
same,Population Mitotic Cells (%),Fibroblast; [3],40% and 41%
same,Population Normal (%),Fibroblast; [3],94%
same,Population Pyknosed Nuclei (%),Fibroblast; [3],18% and 14%
same,Population Tubulin-Different-Phenotype (%),Fibroblast; [3],28% and 45%
same,Total Cell Count,Fibroblast; [3],156 and 179
